Laboratory results published in ChEMBL document CHEMBL1154150, “Synthesis and anticonvulsant activity of some new bishydrazones derived from 3,4-dipropyloxythiophene” (Eur J Med Chem, 2009).
Activity calls are given as the source filed them. The calls are words filed in the database; no cut-off is given here.

Columns and labels:
[1] = system: Mus musculus; assay: Anticonvulsant activity in CF1 mouse assessed as protection against subcutaneous metrazole-induced seizures at 300 mg/kg, ip after 4 hrs; assay type: functional, organism-based; set-up: dose 300 mg/kg
[2] = system: Mus musculus; assay: Neurotoxicity in CF1 mouse at 100 mg/kg, ip after 0.5 hrs by rotarod test; assay type: toxicity, organism-based; set-up: dose 100 mg/kg, route intraperitoneal; settings: in vivo
Outline: (§1)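 Rotorod neurotoxicity in male CF-1 mice (18–25 g) after i.p. compound in 0.5% methyl cellulose/water or PEG 200 at 30, 100 or 300 mg/kg; reported as number showing toxicity/number tested.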

[3] = system: Mus musculus; assay: Neurotoxicity in CF1 mouse at 300 mg/kg, ip after 4 hrs by rotarod test; assay type: toxicity, organism-based; set-up: dose 300 mg/kg, route intraperitoneal; settings: in vivo; outline: as §1
[4] = system: Mus musculus; assay: Neurotoxicity in CF1 mouse at 30 mg/kg, ip after 4 hrs by rotarod test; assay type: toxicity, organism-based; set-up: dose 30 mg/kg, route intraperitoneal; settings: in vivo; outline: as §1
[5] = system: Mus musculus; assay: Anticonvulsant activity in CF1 mouse assessed as protection against subcutaneous metrazole-induced seizures at 100 mg/kg, ip after 4 hrs; assay type: functional, organism-based; set-up: dose 100 mg/kg
[6] = system: Mus musculus; assay: Anticonvulsant activity in CF1 mouse assessed as protection against 6 Hz electric shock-induced seizures at 100 mg/kg, ip after 2 hrs; assay type: functional, organism-based; set-up: dose 100 mg/kg
Outline: (§2)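 Male CF-1 albino mice (18–25 g), compound suspended in 0.5% methyl cellulose/water or PEG 200, given i.p.; four mice per time point (0.25, 0.5, 1.0, 2.0, 4 h) challenged via corneal electrodes at 6 Hz, 32 mA for 3 s, current eliciting psychomotor seizure in 97% of animals; reported as protected/tested.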

[7] = system: Mus musculus; assay: Anticonvulsant activity in CF1 mouse assessed as protection against subcutaneous metrazole-induced seizures at 30 mg/kg, ip after 4 hrs; assay type: functional, organism-based; set-up: dose 30 mg/kg
[8] = system: Mus musculus; assay: Neurotoxicity in CF1 mouse at 300 mg/kg, ip after 0.5 hrs by rotarod test; assay type: toxicity, organism-based; set-up: dose 300 mg/kg, route intraperitoneal; settings: in vivo; outline: as §1
[9] = system: Mus musculus; assay: Anticonvulsant activity in CF1 mouse assessed as protection against 6 Hz electric shock-induced seizures at 100 mg/kg, ip after 4 hrs; assay type: functional, organism-based; set-up: dose 100 mg/kg; outline: as §2
[10] = system: Mus musculus; assay: Neurotoxicity in CF1 mouse at 100 mg/kg, ip after 4 hrs by rotarod test; assay type: toxicity, organism-based; set-up: dose 100 mg/kg, route intraperitoneal; settings: in vivo; outline: as §1
[11] = system: Mus musculus; assay: Anticonvulsant activity in CF1 mouse assessed as protection against maximal electroshock-induced seizures at 300 mg/kg, ip after 4 hrs; assay type: functional, organism-based; set-up: dose 300 mg/kg
Outline: (§3)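 Male CF-1 albino mice (18–25 g), dosed i.p. at 30, 100 or 300 mg/kg in 0.5% methyl cellulose/water or PEG 200 (0.01 ml/g); tested at intervals after dosing; protection = abolition of hind limb tonic extensor component of MES seizure; scored as protected/tested.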

[12] = system: Mus musculus; assay: Anticonvulsant activity in CF1 mouse assessed as protection against maximal electroshock-induced seizures at 30 mg/kg, ip after 4 hrs; assay type: functional, organism-based; set-up: dose 30 mg/kg; outline: as §3
[13] = system: Mus musculus; assay: Neurotoxicity in CF1 mouse at 30 mg/kg, ip after 0.5 hrs by rotarod test; assay type: toxicity, organism-based; set-up: dose 30 mg/kg, route intraperitoneal; settings: in vivo; outline: as §1
[14] = system: Mus musculus; assay: Anticonvulsant activity in CF1 mouse assessed as protection against subcutaneous metrazole-induced seizures at 300 mg/kg, ip after 0.5 hrs; assay type: functional, organism-based; set-up: dose 300 mg/kg
[15] = system: Mus musculus; assay: Anticonvulsant activity in CF1 mouse assessed as protection against 6 Hz electric shock-induced seizures at 100 mg/kg, ip after 0.25 hrs; assay type: functional, organism-based; set-up: dose 100 mg/kg; outline: as §2
[16] = system: Mus musculus; assay: Anticonvulsant activity in CF1 mouse assessed as protection against subcutaneous metrazole-induced seizures at 30 mg/kg, ip after 0.5 hrs; assay type: functional, organism-based; set-up: dose 30 mg/kg
[17] = system: Mus musculus; assay: Anticonvulsant activity in CF1 mouse assessed as protection against maximal electroshock-induced seizures at 300 mg/kg, ip after 0.5 hrs; assay type: functional, organism-based; set-up: dose 300 mg/kg; outline: as §3
[18] = system: Mus musculus; assay: Anticonvulsant activity in CF1 mouse assessed as protection against maximal electroshock-induced seizures at 100 mg/kg, ip after 4 hrs; assay type: functional, organism-based; set-up: dose 100 mg/kg; outline: as §3
[19] = system: Mus musculus; assay: Anticonvulsant activity in CF1 mouse assessed as protection against maximal electroshock-induced seizures at 100 mg/kg, ip after 0.5 hrs; assay type: functional, organism-based; set-up: dose 100 mg/kg; outline: as §3
[20] = system: Mus musculus; assay: Anticonvulsant activity in CF1 mouse assessed as protection against maximal electroshock-induced seizures at 30 mg/kg, ip after 0.5 hrs; assay type: functional, organism-based; set-up: dose 30 mg/kg; outline: as §3
[21] = system: Mus musculus; assay: Anticonvulsant activity in CF1 mouse assessed as protection against subcutaneous metrazole-induced seizures at 100 mg/kg, ip after 0.5 hrs; assay type: functional, organism-based; set-up: dose 100 mg/kg
[22] = system: Mus musculus; assay: Anticonvulsant activity in CF1 mouse assessed as protection against 6 Hz electric shock-induced seizures at 100 mg/kg, ip after 1 hr; assay type: functional, organism-based; set-up: dose 100 mg/kg; outline: as §2

| Compound | Activity [1] | Activity [2] | Activity [3] | Activity [4] | Activity [5] | Activity [7] | Activity [8] | Activity [9] | Activity [10] | Activity [11] | Activity [12] | Activity [13] | Activity [14] | Activity [15] | Activity [16] | Activity [17] | Activity [18] | Activity [19] | Activity [20] | Activity [21] | other results |
| --- | --- | --- | --- | --- | --- | --- | --- | --- | --- | --- | --- | --- | --- | --- | --- | --- | --- | --- | --- | --- | --- |
| CCCOc1c(C(=O)N/N=C\c2c[nH]c3ccccc23)sc(C(=O)N/N=C/c2c[nH]c3ccccc23)c1OCCC | inactive | Toxic | Non-toxic | Non-toxic | inactive | inactive | Toxic | inactive | Non-toxic | inactive | inactive | Non-toxic | inactive | inactive | inactive | inactive | inactive | inactive | inactive |  | Activity [6]: inactive |
| CCCOc1c(C(=O)N/N=C\c2ccccc2)sc(C(=O)N/N=C/c2ccccc2)c1OCCC |  | Non-toxic | Non-toxic | Non-toxic | inactive | inactive | Non-toxic | inactive | Non-toxic | inactive | inactive | Non-toxic | inactive | inactive | inactive | inactive | inactive | inactive | inactive | inactive | Activity [6]: inactive |
| CCCOc1c(C(=O)NN=C2CCCCCC2)sc(C(=O)NN=C2CCCCCC2)c1OCCC | inactive | Non-toxic | Non-toxic | Non-toxic | inactive | inactive | Non-toxic | inactive | Non-toxic |  | inactive | Non-toxic | inactive | inactive | inactive | inactive | inactive | inactive | inactive | inactive | Activity [6]: inactive; Activity [22]: inactive |
| CCCOc1c(C(=O)N/N=C/c2ccc3c(c2)c2ccccc2n3CC)sc(C(=O)N/N=C/c2ccc3c(c2)c2ccccc2n3CC)c1OCCC | inactive | Toxic | Non-toxic | Non-toxic | inactive | inactive | Toxic |  | Non-toxic | inactive | inactive | Non-toxic | inactive |  | inactive | inactive | inactive | inactive | inactive | inactive |  |
| CCCOc1c(C(=O)N/N=C(\C)c2cccs2)sc(C(=O)N/N=C(\C)c2cccs2)c1OCCC |  | Non-toxic | Non-toxic | Non-toxic | inactive | inactive | Non-toxic |  | Non-toxic |  | inactive | Non-toxic | inactive | inactive | inactive | inactive | inactive | inactive | inactive | inactive |  |
| CCCOc1c(C(=O)N/N=C\c2ccc3c(c2)Cc2ccccc2-3)sc(C(=O)N/N=C/c2ccc3c(c2)Cc2ccccc2-3)c1OCCC | inactive |  | Toxic | Non-toxic | inactive | inactive | Toxic | inactive | Non-toxic | inactive | inactive | Non-toxic | inactive | inactive | inactive | inactive | inactive | inactive | inactive |  |  |
| CCCOc1c(C(=O)NN=C2CC(C)Sc3sc(S(N)(=O)=O)cc32)sc(C(=O)NN=C2CC(C)Sc3sc(S(N)(=O)=O)cc32)c1OCCC (centres undefined) | inactive | Toxic | Toxic | Non-toxic | inactive | inactive | Toxic |  | Non-toxic | inactive | inactive | Non-toxic | inactive |  | inactive | inactive | inactive | inactive | inactive | inactive |  |
| CCCOc1c(C(=O)N/N=C/c2ccc3cc(OC)ccc3c2)sc(C(=O)N/N=C/c2ccc3cc(OC)ccc3c2)c1OCCC | inactive | Non-toxic | Non-toxic | Non-toxic | inactive | inactive | Non-toxic |  | Non-toxic | inactive | inactive | Non-toxic | inactive |  | inactive | inactive | inactive | inactive | inactive | inactive |  |
| CCCOc1c(C(=O)NN=C(C)C)sc(C(=O)NN=C(C)C)c1OCCC | inactive | Non-toxic | Non-toxic | Non-toxic | inactive | inactive | Toxic |  | Non-toxic | inactive | inactive | Non-toxic | inactive |  | inactive | inactive | inactive | inactive | inactive | inactive |  |
| CCCOc1c(C(=O)N/N=C/c2ccc(-c3ccccc3)cc2)sc(C(=O)N/N=C/c2ccc(-c3ccccc3)cc2)c1OCCC | inactive | Toxic | Non-toxic | Non-toxic | inactive | inactive | Toxic |  | Non-toxic | inactive | inactive | Non-toxic | inactive |  | inactive | inactive | inactive | inactive | inactive | inactive |  |
| CCCOc1c(C(=O)NN=C2CC(C)Sc3sccc32)sc(C(=O)NN=C2CC(C)Sc3sccc32)c1OCCC (centres undefined) | inactive | Toxic | Non-toxic | Non-toxic | inactive | inactive | Toxic |  | Non-toxic | inactive | inactive | Toxic | inactive |  | inactive | inactive | inactive | inactive | inactive | inactive |  |
